# HTR2A ag – mouse HTR2A agonism via beta-arrestin recruitment | P35363 | CHO-K1 mHTR2A beta-arrestin complementation, luminescence; percent of 30 µM serotonin response | activation, % at 7.6 µM | hit rate 0.66% among 360,000 | AID 624169;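 active = activation above a run cutoff, the mean activation of all tested compounds plus 3 SD, cut at about 14% in these data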;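 note: 0% = plate median of compound wells and 100% = 30 µM serotonin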
# Target sequence (P35363 whole entry, looked up): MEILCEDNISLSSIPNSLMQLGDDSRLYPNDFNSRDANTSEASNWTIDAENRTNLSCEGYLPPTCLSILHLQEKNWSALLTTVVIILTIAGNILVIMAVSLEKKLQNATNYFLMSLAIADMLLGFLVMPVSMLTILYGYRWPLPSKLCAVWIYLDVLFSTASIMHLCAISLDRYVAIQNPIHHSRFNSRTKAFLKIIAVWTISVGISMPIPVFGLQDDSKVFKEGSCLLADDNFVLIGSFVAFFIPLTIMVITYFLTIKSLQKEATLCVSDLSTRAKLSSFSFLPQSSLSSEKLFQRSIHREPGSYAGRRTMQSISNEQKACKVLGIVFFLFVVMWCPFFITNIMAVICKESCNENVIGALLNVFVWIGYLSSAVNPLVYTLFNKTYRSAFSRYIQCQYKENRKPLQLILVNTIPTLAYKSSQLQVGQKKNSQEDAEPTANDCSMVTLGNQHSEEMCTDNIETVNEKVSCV
# Arrestin-AP2 inh – blocks beta-arrestin peptide binding to AP2 adaptin; FITC-arrestin peptide / GST-AP2 beads, flow cytometry; AP2 beta2 appendage carries R879A mutation; inhibition, % at 10 µM; hit rate 0.31% among 340,000;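 active = inhibition above a set limit, near 3 SD of compounds lacking own fluorescence, cut at about 54% in these data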;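 note: plate controls were DMSO wells for no effect and 5 µM unlabelled arrestin peptide for full effect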
#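 test system = AP2 appendage R879A on GSH beads | buffer or medium = PBS plus Tween 20 (0.05%) and BSA (0.1%) | incubation = 12 min plus 1 h, RT | detection = bead flow cytometry, FITC channel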
# Lipid droplet – hepatic lipid droplet formation modulation | AID 1656 | hit rate 0.4% among 240,000 | inhibition, % at 6.5 µM | AML12 mouse hepatocytes, oleate lipid droplets, BODIPY imaging;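 active = lipid droplet intensity inhibited by at least 50%, with more than 500 cells counted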
#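 Assay system: AML12 mouse liver cells | Compound: 6.5 µM single-point dosing | Schedule: Overnight exposure | Technique: Fluorescence imaging, 20x objective, two fields per well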
# M18AAP inhibitor – PfM18AAP enzyme inhibition | hit rate 1.2% among 290,000 | inhibition, % at 7.35 µM | AID 1822 | recombinant PfM18AAP, H-Glu-NHMec fluorogenic cleavage;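 active = inhibition above the campaign mean inhibition over all tested compounds plus 3 SD, cut at about 28% in these data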;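 note: 0% = plate median of test compound wells and 100% = 2 mM ZnCl2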
# sPLA2-III inh – Inhibits HGIII-sPLA2 liposome hydrolysis, primary screen. hit rate 0.56% among 370,000. QFRET BODIPY PC-A2 liposome hydrolysis, fluorescence. Q9NZ20. inhibition, % at 12.2 µM;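 active = inhibition above mean plus 3 SD of compounds lying within the high and low control bounds, cut at about 19% in these data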;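 note: 0% = median of test compound wells and 100% = no enzyme DMSO wells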
# NRP1-CendR mod – modulators of CendR peptide binding to human neuropilin-1. FAM-RPARPAR peptide binding to NRP-1, fluorescence polarization. inhibition, % at 25 µM. hit rate 0.85% among 360,000. AID 602438;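 active = inhibition or corrected inhibition above about 18%, plus a signal ratio from 0.5 to 1.5, limit read from the data, passing the limit was not always enough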
# Hep lipid conf – hepatic lipid droplet formation inhibition, confirmed | hit rate 65% among 870 | shares compounds with Lipid droplet | AML12 mouse hepatocytes, BODIPY lipid droplet imaging; droplets induced with 100 µM oleic acid | inhibition, % at 5.2 µM;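 active = inhibition of lipid droplet metric at least 50%, with more than 300 cells in each of four replicates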;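 note: plate controls were DMSO with oleic acid for no effect and 5 µM Triacsin-C for full effect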
# AML12 cytotox – counter-screen for cytotoxicity in AML12 mouse hepatocytes; z-score at 5 µM; DAPI nuclear morphology cytotoxicity imaging; active compounds read high; cells fed 100 µM oleate overnight; hit rate 3% among 870; shares compounds with Lipid droplet; in the data active = z-score above about 6.3;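 note: compound exposure lasted overnight at 37 °C before fixation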
# AML12 tox ATP – AML12 hepatocyte cytotoxicity, confirmed; shares compounds with Lipid droplet; AML12 mouse hepatocyte viability, ATP luminescence; cells loaded with 100 µM oleic acid; cytotoxicity, % at 50 µM; 530 tested, under 10 active;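 active = cytotoxicity above 50% in each of four replicates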;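 note: compound exposure lasted overnight at 37 °C before the ATP read; 0% = DMSO-treated cells and 100% = wells with no cells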
# Numbers without * were called inactive; · = not tested or not shown. Most compounds without a hit are left out; they make up all but 3.3% or so of the library.
SMILES,HTR2A ag,Arrestin-AP2 inh,Lipid droplet,M18AAP inhibitor,sPLA2-III inh,NRP1-CendR mod,Hep lipid conf,AML12 cytotox,AML12 tox ATP
CCCCn1c(SCC(=O)Nc2cc(C(F)(F)F)cc(C(F)(F)F)c2)nnc1C(CC)N(C)C (stereo not given),-4,7,78*,-1,-5,20,107*,-0.35,17
Cc1cc(C(=O)CN2C(=O)C(=O)N(CCC3=CCCCC3)C2=O)c(C)n1C,0,2,·,·,6,-4,·,·,·
c1ccc(-c2csc(NC3=NCCCCC3)n2)cc1,-1,17,-2,3,2,1,·,·,·
COc1ccccc1N1CCN(C(=O)c2ccc3c(c2)nc(C)n3-c2cc(OC)c(OC)c(OC)c2)CC1,·,·,·,·,-5,·,·,·,·
Cc1cc(C)n(-c2nc3c(c(=O)[nH]c(=O)n3C)n2CC(O)COc2ccc(Cl)cc2Cl)n1 (stereo not given),5,-2,52*,7,-2,9,-16,0.69,·
Cc1[nH]n(-c2ccccc2)c(=O)c1N=Nc1ccc(C(=O)O)cc1,0,4,51*,5,-1,-3,31,-0.38,·
COc1nccnc1NS(=O)(=O)c1ccc(NCc2cc(Br)ccc2O)cc1,2,2,64*,6,-24,10,15,-0.0013,·
O=C(NCCc1cccnc1)c1cc(COc2ccc(F)cc2F)on1,4,0,95*,-15,1,9,35,-0.62,·
O=C1CCN(c2ccccc2)N1,-10,-5,·,·,10,8,·,·,·
COc1ccc(S[C@]2(C(=O)N3CCOCC3)CC(=O)N[C@@H]2c2ccc(OC)cc2)cc1,·,·,·,·,4,·,·,·,·
COc1cc(NC(=O)c2cccs2)c(OC)cc1NC(=O)CCC(=O)Nc1ccc2ncccc2c1,-4,12,68*,-1,-9,10,95*,0.97,68
CCN1CCN(C2=C(NS(=O)(=O)c3ccc(NC(C)=O)cc3)C(=O)c3ccccc3C2=O)CC1,-3,2,-1,21,7,16,·,·,·
CCn1cnc2cc(NC(=O)COc3ccc(C)cc3)ccc21,6,-3,·,·,-18,20,·,·,·
N#CCCN(C(=O)Nc1ccc(Cl)cc1)c1ccccc1,-3,-1,5,-12,-4,-3,·,·,·
CCOCCCNC(=S)NC1CC2CCC(C1)N2Cc1ccccc1 (stereo not given),0,-14,0,-9,12,-3,·,·,·
Nc1ccccc1SC(CC(=O)c1ccccc1)c1cccc([N+](=O)[O-])c1 (stereo not given),4,·,·,·,-2,-9,·,·,·
COc1ccccc1CNC(=O)CCNS(=O)(=O)/C=C/c1ccc(C)cc1,4,-3,·,·,-14,-3,·,·,·
COc1ccccc1/C=N\Nc1ccccc1[N+](=O)[O-],2,19,165*,1,12,8,63*,0.72,·
Cc1ccc(-n2c(SCc3cccc(F)c3)nc3ccccc3c2=O)cc1,·,·,·,·,8,·,·,·,·
CCCc1nc2ccc(C(=O)OC)cn2c1Cc1ccccc1OC,·,·,·,·,2,·,·,·,·
O=C(/C=C/c1ccc(Cl)cc1)NC(=S)Nc1ccc(NC(=O)c2ccco2)cc1,0,11,57*,-6,-9,-19,14,3,·
Oc1c(N=Nc2ccc(F)cc2)ccc2ccccc12,4,-13,71*,-2,5,-20,96*,1,64*
CCOc1ccc(CCNC(=O)CCC(=O)N2CCOc3ccccc32)cc1OCC,2,5,83*,-5,5,-5,111*,-0.36,17
OCc1ccccc1CNCc1ccccc1,-3,1,·,-5,10,-6,·,·,·
COc1ccc(CCNC(=O)CCc2cn(C)c3ccccc23)c(OC)c1OC,-4,8,86*,-5,5,-6,99*,0.84,·
SMILES,HTR2A ag,Arrestin-AP2 inh,Lipid droplet,M18AAP inhibitor,sPLA2-III inh,NRP1-CendR mod,Hep lipid conf,AML12 cytotox,AML12 tox ATP
COc1cc(C(=S)N2CCOCC2)cc(OC)c1OC(=O)c1ccccc1[N+](=O)[O-],3,14,56*,0,17,7,30,-0.23,·
Cc1ccc(-c2c(C(=O)NC(C)C)oc(=O)c3ccccc23)cc1,3,2,53*,5,0,4,7,-0.0095,·
CCOc1ccc(CCNC(=O)Cn2ncn3nc(-c4ccc(OC)cc4)cc3c2=O)cc1OCC,4,-10,85*,-2,7,-2,101*,0.45,4
COc1ccccc1NC(=O)CSc1c2c(nc3ccccc13)CCC2,-1,7,-10,-12,11,-14,·,·,·
COC(=O)c1cc(-c2ccc(OC)cc2)nc2nc(SC)[nH]c(=O)c12,-4,2,67*,-9,4,10,27,-0.77,·
CCC(C)(C)NC(=O)C(c1ccc(OC)cc1)N(Cc1cccs1)C(=O)CCC(=O)Nc1cc(C)on1 (stereo not given),-1,24,78*,0,-13,0,102*,0.51,12
CN(C1=C(N2CCCCC2)C(=O)c2ccccc2C1=O)c1ccccc1,-1,12,79*,6,12,10,114*,0.76,11
CC1(Oc2ccc(-n3ccnc3)cc2)CCN(Cc2cccn2-c2nccs2)C1 (stereo not given),0,·,·,·,-14,-12,·,·,·
O=C(NC1CCCc2c1cnn2-c1ccccc1F)c1ccccn1 (stereo not given),-2,34,71*,3,-3,4,88*,1.5,7
CC(=O)c1ccc(N2CCCC2)c(F)c1,·,·,53*,-7,·,·,23,-0.96,·
COC(=O)c1cc(C)sc1NC(=O)C1CC(=O)NN1Cc1ccccc1 (stereo not given),6,1,86*,8,-16,0,109*,0.4,4
O=C1NC[C@H](CCCCN2C[C@H](Cc3ccccc3)N(CCc3ccccc3)C(=O)C2=O)N(CCc2ccc(O)cc2)C1=O,-1,·,·,·,-2,-16,·,·,·
CCOC(=O)c1c(CN(C)C)n(-c2ccccc2)c2cc(Br)c(OC)cc12,1,25,8,-2,-1,-2,·,·,·
Cc1ccc(N2C(N)=C(C#N)C(c3cc(CN4CCOCC4)cs3)C3=C2CC(C)(C)CC3=O)cc1 (stereo not given),-4,2,75*,0,0,8,87*,0.078,3
CC(C)(C)NC(=O)C(c1ccccc1)n1c(=O)c(-c2ccco2)nc2ccccc21 (stereo not given),-1,·,·,·,-6,-35,·,·,·

# Screening data (PubChem BioAssay)
